From PMC4142700 (The Prostate, 2010)
Where “and” joins values, the source holds several entries; their conditions need not be identical. Identical values can stand only once. Entries after “also recorded” stand apart in the source; their conditions may differ.

Experiments:
[1] = assay type: in vivo, patients
[2] = Pharmacokinetics of 2DG in plasma; assay type: in vivo, patients
In short: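 Blood samples (5 ml each) were drawn predose, hourly to 6 hr after oral 2DG on cycle 1 day 1, at 24 and 48 hr after cycle 1 day 1, and again on cycle 2 day 1. Plasma extracts were derivatized to 2-aminobenzoic acid derivatives, and 2DG was quantified by HPLC with fluorometric detection.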

[3] = tested on: FDG uptake; assay: FDG-PET imaging at baseline and day 2: effect of 2DG on FDG uptake; assay type: in vivo, patients
In short: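 FDG-PET scans were taken at baseline, cycle 1 day 2 and cycle 2 day 15, with 2DG given orally on days 1–14 of 21-day cycles. FDG uptake was expressed as SUV at a selected tumor site divided by liver SUV, with liver serving as the control. Baseline and day 2 ratios were compared in nine patients.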

[4] = tested on: p62; assay: p62 protein in peripheral blood mononuclear cells by Western blot; assay type: in vivo, patients; settings: PBMCs, immunoblot, normalized to α-tubulin
In short: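 PBMCs were collected from six patients at baseline, 4 hr and 24 hr. Extracts were prepared in Laemmli buffer, resolved by SDS–PAGE and transferred to PVDF. Blots were probed for p62 and α-tubulin, then detected with HRP secondary antibody and ECL. Scanned bands were quantified by optical density, and p62 was normalized to α-tubulin.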

[5] = tested on: castrate-resistant prostate cancer (CRPC); assay: Clinical outcome; assay type: in vivo, patients
In short: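 Oral 2DG, aqueous solution formulated at 100 mg/ml in water, given daily on days 1–14 of 21-day cycles. Dose cohorts were 30, 45 and 60 mg/kg. Each dose was given 1 hr before breakfast, followed by a ~50 ml water rinse of the dosing container. Patients with CRPC were followed for PSA and radiographic disease status across cycles.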

[6] = tested on: prostate cancer cells; settings: cited from earlier work
[7] = cycle 1, 30 mg/kg/day oral, n = 3, mean ± SD
[8] = cycle 1, 45 mg/kg/day oral, n = 4, mean ± SD
[9] = cycle 1, 60 mg/kg/day oral, n = 4, mean ± SD
[10] = cycle 2, 30 mg/kg/day oral, n = 3, mean ± SD
[11] = cycle 2, 45 mg/kg/day oral, n = 4, mean ± SD
[12] = cycle 2, 60 mg/kg/day oral, n = 4, mean ± SD

With `O=CC[C@@H](O)[C@H](O)[C@H](O)CO` [2DG, 2-deoxyglucose] the dose-limiting toxicity ([1]; human, in vivo, 60 mg/kg, 3 weeks) was “grade 3 asymptomatic QTc prolongation”, the “patients with grade 2 fatigue” value ([1]; in vivo) was “three” and the tolerability ([1]; in vivo, 45 mg/kg) was “well tolerated”. The QT interval ([1]; in vivo, 60 mg/kg) was “prolonged”, the “recommended phase II dose” value ([1]; oral, days 1–14 of a 21-day cycle) was 45 mg/kg and the AUC [2, 7] was 821.2±236.2 μmol/Lhr. It also gave a Clearance [2, 7] of 232.0 ± 63.8 mL/h, a Cmax [2, 7] of 277 ± 18.6 µM and an AUC [2, 8] of 1107.7±213.3 μmol/Lhr. For the same molecule, the Clearance [2, 8] was 243.3 ± 49.4 mL/h, the Cmax [2, 8] was 449 ± 168 µM and the AUC [2, 9] was 2086.2±743.2 μmol/Lhr. It also gave a Clearance [2, 9] of 185.0 ± 52.6 mL/h, an AUC [2, 10] of 751.3 ± 181.7 μmol/Lhr and a Clearance [2, 10] of 246.3 ± 56.6 mL/h. It also gave an AUC [2, 11] of 1087.1 ± 441.8 μmol/Lhr, a Clearance [2, 11] of 270.4 ± 126.4 mL/h and an AUC [2, 12] of 1226.9 ± 571.2 μmol/Lhr. The Clearance [2, 12] was 314.9 ± 108.7 mL/h, the “dose dependence of pharmacokinetics” value ([2]; dose levels 30, 45 and 60 mg/kg) was “linear pharmacokinetics; also recorded: linear with dose level” and the Cmax ([2]; human, plasma, po, 30 mg/kg, Cmax, dose level 30 mg/kg oral) was 45 µg/mL. For the same molecule, the Cmax ([2]; human, plasma, po, 45 mg/kg, Cmax, dose level 45 mg/kg oral) was 73.7 µg/mL, the Cmax ([2]; human, plasma, po, 60 mg/kg, Cmax, dose level 60 mg/kg oral) was 122 µg/mL and the blood concentrations reached ([2]; single agent, highest concentrations reached in this study) was 700 µM. For the same molecule, the “patients with decreased FDG uptake by day 2 of therapy” value ([3]; FDG-PET, dose level 2 or 3) was “Five of eight and five”, the “Day 2 SUV (ratio site/liver)” value ([3]; patient 5, lung, dose level 2, chest, baseline 6.3) was 11.6 and the “Day 2 SUV (ratio site/liver)” value ([3]; patient 6, cervical, dose level 2, mediastinum, baseline 4.3) was 2. For the same molecule, the “Day 2 SUV (ratio site/liver)” value ([3]; patient 7, prostate, dose level 3, L1 vertebral body, baseline 1.2) was 1, the “Day 2 SUV (ratio site/liver)” value ([3]; patient 8, prostate, dose level 3, ischium, baseline 2.8) was 2.0 and the “Day 2 SUV (ratio site/liver)” value ([3]; patient 11, prostate, dose level 2, ilium, baseline 3.8) was 3. The “patients with a decrease in p62 level at 24 hr” value [4] was “Five of six”, the “cycles on study with radiographically stable disease” value ([5]; individual patients with CRPC) was 8 cycles and 12 cycles and 21 cycles and the “declines in PSA” value ([5]; seven patients with prostate cancer who completed study therapy) was “no declines”. For the same molecule, the “effect in prostate cancer cell lines” value ([6]; autophagy a mechanism of resistance) was “cytotoxic effect” and the “effect on prostate cancer cells” value ([6]; preclinical studies) was “cytotoxic”.
